Measured values taken from ChEMBL document CHEMBL1141626, “Thiosemicarbazones active against Clostridium difficile” (2008).
≈ marks a conversion by molar mass, not a printed value.

Columns and labels:
Format in all cases: functional
[1] = system: Clostridioides difficile; assay: Antimicrobial activity against Clostridium difficile Z251 after 48 hrs
Summary of the method: (§1)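 Anaerobes incubated in an anaerobic cabinet for broth MIC determination. Drug-free incubations of the same organisms served as controls. Value is the minimum inhibitory concentration.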

[2] = system: Candida albicans; assay: Antimicrobial activity against Candida albicans 1009116
[3] = system: Clostridioides difficile; assay: Antimicrobial activity against Clostridium difficile Z168 after 48 hrs; summary of the method: as §1
[4] = system: Clostridioides difficile; assay: Antimicrobial activity against Clostridium difficile Z66 after 48 hrs; summary of the method: as §1
[5] = system: Staphylococcus aureus; assay: Antimicrobial activity against methicillin-resistant Staphylococcus aureus B3 after 24 hrs
Summary of the method: (§2)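 MIC by dilution in nutrient broth. Anaerobic organisms were incubated in an anaerobic cabinet. Controls were the same organisms incubated without test compound.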

[6] = system: Cutibacterium acnes; assay: Antimicrobial activity against Propionibacterium acnes B3 after 24 hrs
[7] = system: Clostridioides difficile; assay: Antimicrobial activity against Clostridium difficile Z21 after 48 hrs; summary of the method: as §1
[8] = system: Clostridioides difficile; assay: Antimicrobial activity against Clostridium difficile Z164 after 48 hrs; summary of the method: as §1
[9] = system: Staphylococcus aureus; assay: Antimicrobial activity against methicillin-resistant Staphylococcus aureus B1 after 24 hrs; summary of the method: as §2
[10] = system: Acinetobacter sp.; assay: Antimicrobial activity against Acinetobacter sp.3
[11] = system: Clostridioides difficile; assay: Antimicrobial activity against Clostridium difficile Z1580 after 48 hrs; summary of the method: as §1
[12] = system: Clostridioides difficile; assay: Antimicrobial activity against Clostridium difficile Z163 after 48 hrs; summary of the method: as §1
[13] = system: Staphylococcus epidermidis; assay: Antimicrobial activity against Staphylococcus epidermidis 4 after 24 hrs; summary of the method: as §2
[14] = system: Cutibacterium acnes; assay: Antimicrobial activity against Propionibacterium acnes B5 after 48 hrs; summary of the method: as §1
[15] = system: Staphylococcus aureus; assay: Antimicrobial activity against methicillin-sensitive Staphylococcus aureus A2 after 24 hrs; summary of the method: as §2
[16] = system: Clostridioides difficile; assay: Antimicrobial activity against Clostridium difficile Z172 after 48 hrs; summary of the method: as §1
[17] = system: Clostridioides difficile; assay: Antimicrobial activity against Clostridium difficile Z170 after 48 hrs; summary of the method: as §1
[18] = system: Clostridioides difficile; assay: Antimicrobial activity against Clostridium difficile Z160 after 48 hrs; summary of the method: as §1
[19] = system: Cutibacterium acnes; assay: Antimicrobial activity against Propionibacterium acnes C3 after 48 hrs; summary of the method: as §2
[20] = system: Cutibacterium acnes; assay: Antimicrobial activity against Propionibacterium acnes C1 after 24 hrs; summary of the method: as §2
[21] = system: Staphylococcus aureus; assay: Antimicrobial activity against methicillin-resistant Staphylococcus aureus C3 after 24 hrs; summary of the method: as §2
[22] = system: Cutibacterium acnes; assay: Antimicrobial activity against Propionibacterium acnes NCTC 737 after 48 hrs; settings: NCTC 737, 48 h; summary of the method: as §2
[23] = system: Cutibacterium acnes; assay: Antimicrobial activity against Propionibacterium acnes D3 after 48 hrs; summary of the method: as §2
[24] = system: Clostridioides difficile; assay: Antimicrobial activity against Clostridium difficile Z175 after 48 hrs; summary of the method: as §1
[25] = system: Staphylococcus epidermidis; assay: Antimicrobial activity against Staphylococcus epidermidis 8A after 24 hrs; summary of the method: as §2
[26] = system: Staphylococcus epidermidis; assay: Antimicrobial activity against Staphylococcus epidermidis 9 after 24 hrs; summary of the method: as §2
[27] = system: Staphylococcus aureus; assay: Antimicrobial activity against Staphylococcus aureus H1 after 24 hrs; summary of the method: as §2
[28] = system: Cutibacterium acnes; assay: Antimicrobial activity against Propionibacterium acnes D1 after 48 hrs; summary of the method: as §2
[29] = system: Clostridioides difficile; assay: Antimicrobial activity against Clostridium difficile Z150 after 48 hrs; summary of the method: as §1
[30] = system: Candida albicans; assay: Antimicrobial activity against Candida albicans 1011377
[31] = system: Staphylococcus aureus; assay: Antimicrobial activity against methicillin-resistant Staphylococcus aureus C1 after 24 hrs; summary of the method: as §2
[32] = system: Staphylococcus epidermidis; assay: Antimicrobial activity against Staphylococcus epidermidis 7A after 24 hrs; summary of the method: as §2
[33] = system: Staphylococcus epidermidis; assay: Antimicrobial activity against Staphylococcus epidermidis 11 after 24 hrs; summary of the method: as §2
[34] = system: Staphylococcus aureus; assay: Antimicrobial activity against methicillin-resistant Staphylococcus aureus A3 after 24 hrs; summary of the method: as §2
[35] = system: Staphylococcus epidermidis; assay: Antimicrobial activity against Staphylococcus epidermidis NCTC 11047 after 24 hrs; settings: NCTC 11047, 24 h; summary of the method: as §2
[36] = system: Staphylococcus aureus; assay: Antimicrobial activity against epidemic methicillin-resistant Staphylococcus aureus 15 after 24 hrs; summary of the method: as §2
[37] = system: Clostridioides difficile; assay: Antimicrobial activity against Clostridium difficile Z1578 after 48 hrs; summary of the method: as §1
[38] = system: Staphylococcus aureus; assay: Antimicrobial activity against Staphylococcus aureus T1 after 24 hrs; summary of the method: as §2
[39] = system: Clostridioides difficile; assay: Antimicrobial activity against Clostridium difficile Z1577 after 48 hrs; summary of the method: as §1

With `CCNC(=S)N/N=C/C=C/c1ccc([N+](=O)[O-])o1` the MIC [1] was 1 µg/mL (≈ 3.73 µM), the MIC [2] was 128 µg/mL (≈ 477 µM) and the MIC [3] was 2 µg/mL (≈ 7.45 µM). The MIC [4] was 4 µg/mL (≈ 14.9 µM), the MIC [5] was 4 µg/mL (≈ 14.9 µM) and the MIC [6] was 8 µg/mL (≈ 29.8 µM). The MIC [7] was 16 µg/mL (≈ 59.6 µM), the MIC [8] was 1 µg/mL (≈ 3.73 µM) and the MIC [9] was 4 µg/mL (≈ 14.9 µM). For the same compound, the MIC [10] was 128 µg/mL (≈ 477 µM), the MIC [11] was 1 µg/mL (≈ 3.73 µM) and the MIC [12] was 2 µg/mL (≈ 7.45 µM). The MIC [13] was 4 µg/mL (≈ 14.9 µM), the MIC [14] was 8 µg/mL (≈ 29.8 µM) and the MIC [15] was 4 µg/mL (≈ 14.9 µM). For the same compound, the MIC [16] was 4 µg/mL (≈ 14.9 µM), the MIC [17] was 2 µg/mL (≈ 7.45 µM) and the MIC [18] was 8 µg/mL (≈ 29.8 µM). The MIC [19] was 2 µg/mL (≈ 7.45 µM), the MIC [20] was 8 µg/mL (≈ 29.8 µM) and the MIC [21] was 4 µg/mL (≈ 14.9 µM). The MIC [22] was 4 µg/mL (≈ 14.9 µM), the MIC [23] was 4 µg/mL (≈ 14.9 µM) and the MIC [24] was 0.5 µg/mL (≈ 1.86 µM). It also gave an MIC [25] of 2 µg/mL (≈ 7.45 µM), an MIC [26] of 1 µg/mL (≈ 3.73 µM) and an MIC [27] of 64 µg/mL (≈ 239 µM). For the same compound, the MIC [28] was 4 µg/mL (≈ 14.9 µM), the MIC [29] was 4 µg/mL (≈ 14.9 µM) and the MIC [30] was 128 µg/mL (≈ 477 µM). The MIC [31] was 2 µg/mL (≈ 7.45 µM), the MIC [32] was 2 µg/mL (≈ 7.45 µM) and the MIC [33] was 1 µg/mL (≈ 3.73 µM). The MIC [34] was 4 µg/mL (≈ 14.9 µM), the MIC [35] was 4 µg/mL (≈ 14.9 µM) and the MIC [36] was 4 µg/mL (≈ 14.9 µM). For the same compound, the MIC [37] was 1 µg/mL (≈ 3.73 µM), the MIC [38] was 4 µg/mL (≈ 14.9 µM) and the MIC [39] was 0.5 µg/mL (≈ 1.86 µM).
